Results collected from several papers.
Protocols differ between the studies behind these lines.
Target: Fibroblast growth factor receptor 2 (FGFR2, Homo sapiens, UniProt P21802)

Cc1cnc(Nc2ccc(C(=O)N3CCC(N4CCCC4)CC3)cc2)nc1-c1cc2ccccc2s1  remaining binding (binding; competition with immobilised ligand; 1 µM): 14%
Cc1cnn2ncc(-c3ccnc(N(C)C)n3)c2c1  remaining binding (binding; 1 µM): 98%
C[C@@H]1CN(c2ccc3ncc(-c4ccc5[nH]nc(C6CC6)c5c4)n3n2)C[C@H](C)O1  remaining binding (binding; competition with immobilised ligand; 0.5 µM): 100%
O=C(c1ccc(Nc2ncc(Cl)c(-c3cc4ccccc4s3)n2)cc1)N1CCC(N2CCCC2)CC1  remaining binding (binding; competition with immobilised ligand; 1 µM): 33%
CC(C)(C)c1ccc(-c2nc(CBr)nn2-c2cccc(O)c2)cc1  remaining binding (cell-free assay; competition with immobilised ligand; 10 µM): 95%
CN(C)c1nccc(-c2cnn3ncccc23)n1  remaining binding (binding; 1 µM): 100%
Cc1c(C(=O)O)cc(-c2ccc(C3CCNCC3)cc2)c2ccc(-c3ccc(C(F)(F)F)cc3)cc12  remaining binding (cell-free assay; competition with immobilised ligand; 1 µM): 100%
FC(F)(F)Oc1cccc(-c2cnc3ccc(-c4ccncc4)nn23)c1  remaining binding (cell-free assay; competition with immobilised ligand; 5 µM): 81%
C[C@@H](c1ccc(-n2cnc3c(N)ncnc32)cc1)N1CCc2nn(C)c(Cc3ccccc3)c2C1=O  remaining binding (binding; competition with immobilised ligand; 0.1 µM): 72%
O=C(O)c1cc(-c2ccc(C3CCNCC3)cc2)c2ccc(-c3ccc(C(F)(F)F)cc3)cc2c1  remaining binding (cell-free assay; competition with immobilised ligand; 1 µM): 100%
C[C@@H]1CCN(c2nccc(-c3cnn4ncccc34)n2)C1  remaining binding (binding; 1 µM): 92%
CCC(=O)N[C@@H]1CC[C@H](C(=O)N(C)c2ccc(-c3nc4ccccc4o3)cc2)C1  remaining binding (cell-free assay; competition with immobilised ligand; 1 µM): 86%
N[C@@H]1CCN(c2nccc(-c3cnn4ncccc34)n2)C1  remaining binding (binding; 1 µM): 99%
CC(=O)c1c(NS(C)(=O)=O)c2cc(-c3ccc(Cl)cc3)c(-c3ccc(Cl)cc3Cl)nc2n(C)c1=O  remaining binding (cell-free assay; competition with immobilised ligand; 1 µM): 92%
COc1cnc(Nc2cccc(S(N)(=O)=O)c2)nc1N1CCN(c2ccccc2)C(=O)C1  remaining binding (binding; competition with immobilised ligand; 1 µM): 90%
Cc1cc(-n2nc(Cc3cc(F)cc(C(F)(F)F)c3)nc2C)ccc1C(N)=O  remaining binding (cell-free assay; competition with immobilised ligand; 1 µM): 100%
CC1CCCN1c1nccc(-c2cnn3ncccc23)n1 (centres unmarked)  remaining binding (binding; 1 µM): 100%
